ChEMBL document CHEMBL3870315, “Design, synthesis and biological evaluation of novel cholesteryl ester transfer protein inhibitors bearing a cycloalkene scaffold” (Eur J Med Chem, 2016)
Active and inactive are the calls of the source. The rule behind the calls is not given here.

Experiments:
[1] = target: T1, Cholesteryl ester transfer protein (Homo sapiens, UniProt P11597); assay: Inhibition of recombinant CETP (unknown origin) assessed as inhibition of BODIPY-labeled cholesteryl transfer to fluorescent substrate by fluorimetric assay
T1 sequence (P11597 whole entry): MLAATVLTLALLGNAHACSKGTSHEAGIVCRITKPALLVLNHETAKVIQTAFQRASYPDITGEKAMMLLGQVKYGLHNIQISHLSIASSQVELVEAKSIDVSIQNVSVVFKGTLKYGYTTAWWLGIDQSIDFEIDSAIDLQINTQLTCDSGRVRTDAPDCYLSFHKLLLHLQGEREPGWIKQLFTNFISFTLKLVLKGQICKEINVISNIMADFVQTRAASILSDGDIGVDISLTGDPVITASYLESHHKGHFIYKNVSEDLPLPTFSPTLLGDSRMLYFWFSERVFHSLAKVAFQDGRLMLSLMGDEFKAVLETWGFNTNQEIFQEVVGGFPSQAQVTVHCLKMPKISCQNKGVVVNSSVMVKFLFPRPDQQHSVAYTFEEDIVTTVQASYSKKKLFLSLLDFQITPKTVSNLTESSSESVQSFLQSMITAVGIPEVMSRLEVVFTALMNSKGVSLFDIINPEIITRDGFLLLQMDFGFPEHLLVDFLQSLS

[2] = AUC in Sprague-Dawley rat at 50 mg/Kg, po; format: ADME; conditions: in vivo
How it was run: (§1)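 Four adult male Sprague-Dawley rats, fasted 16 h, given a single oral dose of 50 mg/kg suspended in 10% ethanol/10% hydrogenated castor oil/80% water. Heparinized blood was drawn at 0.5–36 h (15 time points) and centrifuged at 3000 rpm for 15 min. Plasma was stored at -70°C until analysis.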

[3] = Terminal half life in Sprague-Dawley rat at 50 mg/Kg, po; format: ADME; conditions: in vivo, read-out: beta t1/2 (converted); how it was run: as §1
[4] = tested on: Syrian golden hamster; assay: In vivo inhibition of CETP in high-fat fed syrian hamster model assessed as increase in plasma HDL-cholesterol level at 50 mg/kg, po administered once daily for 5 days measured 2 hrs post last dose relative to control; format: functional, Mesocricetus auratus; design: scale not given: the % may be the effect or the level left
How it was run: (§2)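 Male Syrian golden hamsters, 8 weeks old and about 110–120 g, fed a diet with 10% lard oil and 3% cholesterol for 4 weeks, then randomized into four groups. Oral dosing once daily for 5 days in 10% ethanol/10% hydrogenated castor oil/80% water, with a vehicle control group. Animals were fasted 16 h before bleeding. Retro-orbital blood was taken at baseline and 2 h after the last dose. Plasma HDL-C was measured on a chemistry analyser and expressed as percent change. Mean ± SEM.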

[5] = Cmax in Sprague-Dawley rat at 50 mg/Kg, po; format: ADME; design: dose 50 mg/Kg, route oral; conditions: in vivo; how it was run: as §1
[6] = Tmax in Sprague-Dawley rat at 50 mg/Kg, po; format: ADME; conditions: in vivo; how it was run: as §1
[7] = tested on: Syrian golden hamster; assay: In vivo inhibition of CETP in high-fat fed syrian hamster model assessed as increase in plasma HDL-cholesterol level at 30 mg/kg, po administered once daily for 5 days measured 2 hrs post last dose relative to control; format: functional, Mesocricetus auratus; design: scale not given: the % may be the effect or the level left; how it was run: as §2
[8] = tested on: Syrian golden hamster; assay: In vivo inhibition of CETP in po dosed high-fat fed syrian hamster model assessed as increase in plasma HDL-cholesterol level administered once daily for 5 days measured 2 hrs post last dose; format: functional, organism-based; conditions: Mesocricetus auratus; how it was run: as §2

With `COc1ccc(C(C)C)cc1C1=C(CN(Cc2cc(C(F)(F)F)cc(C(F)(F)F)c2)c2ncc(-c3c(C)noc3C)cn2)CC(C)(C)CC1` the IC50 [1] was greater than 50000 nM.

`COc1ccc(C(C)C)cc1C1=C(CN(Cc2cc(C(F)(F)F)cc(C(F)(F)F)c2)c2ncc(N3CCOCC3)cn2)CC(C)(C)CC1` gave an IC50 [1] of 860 nM.

Work on `COC(=O)N(CC1=C(c2cc(C(C)C)ccc2OC)CCC(C)(C)C1)Cc1cc(C(F)(F)F)cc(C(F)(F)F)c1` yielded an IC50 [1] of 21000 nM.

In the case of `COc1ccc(C(C)C)cc1C1=C(CN(Cc2cc(C(F)(F)F)cc(C(F)(F)F)c2)c2ncc(-c3cnn(C)c3)cn2)c2ccccc2CC1`, the IC50 [1] is reported as 6630 nM.

`COc1ccc(C(C)C)cc1C1=C(CN(Cc2cc(C(F)(F)F)cc(C(F)(F)F)c2)c2ncc(-c3cnn(C)c3)cn2)CC(C)(C)CC1` showed an AUC [2] of 6990 ng·h/mL, a half-life [3] of 11.1 h and an Activity [4] of 27.9%. It also gave a Cmax [5] of 697 ng/mL, an IC50 [1] of 70 nM and a Tmax [6] of 2.5 h. The Activity [7] was 9.3% and the Activity [8] was “Dose-dependent effect”.

`COc1ccc(C(C)C)cc1C1=C(CN(Cc2cc(C(F)(F)F)cc(C(F)(F)F)c2)c2ncc(-c3cnn(C)c3)cn2)CCCCC1` showed an IC50 [1] of 1620 nM.

In the case of `COc1ccc(C(C)C)cc1C1=C(CN(Cc2cc(C(F)(F)F)cc(C(F)(F)F)c2)c2ncc(-c3cnn(C)c3)cn2)CCCC1`, the IC50 [1] is reported as 930 nM.

`COc1ccc(C(C)C)cc1C1=C(CN(Cc2cc(C(F)(F)F)cc(C(F)(F)F)c2)C(=O)OCC(C)C)CC(C)(C)CC1` showed an IC50 [1] greater than 50000 nM.

For `COc1ccc(C(C)C)cc1C1=C(CN(Cc2cc(C(F)(F)F)cc(C(F)(F)F)c2)c2ncc(Br)cn2)CC(C)(C)CC1`, the IC50 [1] was greater than 50000 nM.

Work on `COc1ccc(C(C)C)cc1C1=C(CN(Cc2cc(C(F)(F)F)cc(C(F)(F)F)c2)c2ncc(N3CCN(C)CC3)cn2)CC(C)(C)CC1` yielded an IC50 [1] of 2070 nM.

In the case of `COc1cc(F)c(C(C)C)cc1-c1ccc(C(F)(F)F)cc1CN1C(=O)O[C@H](c2cc(C(F)(F)F)cc(C(F)(F)F)c2)[C@@H]1C`, the Activity ([7]; Mesocricetus auratus) is reported as “Active”.

In the case of `COCCOc1cnc(N(CC2=C(c3cc(C(C)C)ccc3OC)CCC(C)(C)C2)Cc2cc(C(F)(F)F)cc(C(F)(F)F)c2)nc1`, the IC50 [1] is reported as 420 nM.

For `COc1ccc(C(C)C)cc1C1=C(CN(Cc2cc(C(F)(F)F)cc(C(F)(F)F)c2)C(=O)OCc2ccccc2)CC(C)(C)CC1`, the IC50 [1] was greater than 50000 nM.

`CCC1CCC(c2cc(C(C)C)ccc2OC)=C(CN(Cc2cc(C(F)(F)F)cc(C(F)(F)F)c2)c2ncc(-c3cnn(C)c3)cn2)C1` (stereo unspecified) gave an IC50 [1] of 80 nM.

With `COc1ccc(C(C)C)cc1C1=C(CN(Cc2cc(C(F)(F)F)cc(C(F)(F)F)c2)c2ncc(-c3cccs3)cn2)CC(C)(C)CC1` the IC50 [1] was greater than 50000 nM.

For `COc1ccc(C(C)C)cc1C1=C(CN(Cc2cc(C(F)(F)F)cc(C(F)(F)F)c2)c2ncc(-c3cnn(C)c3)cn2)CC(C)CC1` (stereo unspecified), the IC50 [1] was 60 nM.

`COc1ccc(C(C)C)cc1C1=C(CN(Cc2cc(C(F)(F)F)cc(C(F)(F)F)c2)c2ncc(-c3cnn(C)c3)cn2)CCC1` gave an IC50 [1] of 2760 nM.

Compound `COC(=O)COc1cnc(N(CC2=C(c3cc(C(C)C)ccc3OC)CCC(C)(C)C2)Cc2cc(C(F)(F)F)cc(C(F)(F)F)c2)nc1` has an IC50 [1] of 910 nM.

`COc1ccc(C(C)C)cc1C1=C(CN(Cc2cc(C(F)(F)F)cc(C(F)(F)F)c2)c2ncc(N3CCC(N)CC3)cn2)CC(C)(C)CC1` gave an IC50 [1] of 170 nM.

Work on `COc1ccc(C(C)C)cc1C1=C(CN(Cc2cc(C(F)(F)F)cc(C(F)(F)F)c2)c2ncc(N3CCC(NC(C)=O)CC3)cn2)CC(C)(C)CC1` yielded an IC50 [1] of 520 nM.

For `COc1ccc(C(C)C)cc1C1=C(CN(Cc2cc(C(F)(F)F)cc(C(F)(F)F)c2)c2ncc(OCCO)cn2)CC(C)(C)CC1`, the IC50 [1] was 190 nM.

In the case of `COc1ccc(C(C)C)cc1C1=C(CN(Cc2cc(C(F)(F)F)cc(C(F)(F)F)c2)c2ncc(N3CCNCC3)cn2)CC(C)(C)CC1`, the IC50 [1] is reported as 350 nM.

Compound `COc1ccc(C(C)C)cc1C1=C(CN(Cc2cc(C(F)(F)F)cc(C(F)(F)F)c2)c2ncc(-c3cnn(C)c3)cn2)CCc2ccccc21` has an IC50 [1] of 220 nM.

With `COc1ccc(C(C)C)cc1C1=C(CN(Cc2cc(C(F)(F)F)cc(C(F)(F)F)c2)c2ncc(-c3cnn(C)c3)cn2)CC(C(C)(C)C)CC1` (stereo unspecified) the IC50 [1] was 70 nM.

In the case of `COc1ccc(C(C)C)cc1C1=C(CN(Cc2cc(C(F)(F)F)cc(C(F)(F)F)c2)c2ncc(OCC(=O)O)cn2)CC(C)(C)CC1`, the IC50 [1] is reported as 360 nM.

`COc1ccc(C(C)C)cc1C1=C(CN(Cc2cc(C(F)(F)F)cc(C(F)(F)F)c2)c2ncc(-c3ccnn3C)cn2)CC(C)(C)CC1` gave an IC50 [1] greater than 50000 nM.

In the case of `COc1ccc(C(C)C)cc1C1=C(CN(Cc2cc(C(F)(F)F)cc(C(F)(F)F)c2)c2ncc(OCCCC(=O)O)cn2)CC(C)(C)CC1`, the IC50 [1] is reported as 300 nM.

With `COc1ccc(C(C)C)cc1C1=C(CN(Cc2cc(C(F)(F)F)cc(C(F)(F)F)c2)c2ncc(N3CCC(C(=O)O)CC3)cn2)CC(C)(C)CC1` the IC50 [1] was 370 nM.

With `COc1ccc(C(C)C)cc1C1=C(CN(Cc2cc(C(F)(F)F)cc(C(F)(F)F)c2)c2ncc(O)cn2)CC(C)(C)CC1` the IC50 [1] was 3520 nM.
